Laboratory results from ChEMBL document CHEMBL6071151, “Discovery of Inhibitors Targeting Protein-Protein Interaction between Bacterial RNA Polymerase and NusG as Novel Antimicrobials” (J Med Chem, 2024).
Values after ≈ are worked out from the molar mass of the structure shown. Active and inactive are the calls of the source.

Key:
Staphylococcus aureus [1] = assay: Antimicrobial activity against community-associated methicillin-resistant Staphylococcus aureus USA300 assessed as inhibition of microbial growth at 1 times MIC measured after 2 hrs by time-kill assay; type: functional, organism-based
Outline: (§1)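 S. aureus (ATCC 25923 or CA-MRSA USA300) in log phase suspended at about 1.5×10^6 CFU/mL in CA-MHB containing compound at multiples of MIC, with a drug-free broth control. Cultures held at 37 °C, aerobic, shaking at 180 rpm. Samples taken at 0, 2, 4 and 6 h, 10-fold diluted in PBS and spotted on Columbia blood agar. Colonies counted after overnight 37 °C as CFU/mL. Triplicate.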

Streptococcus pneumoniae [2] = assay: Antimicrobial activity against Streptococcus pneumoniae ATCC 49619 assessed as reduction in microbial growth measured after 20 hrs by CLSI based broth microdilution method; type: functional
Staphylococcus aureus [3] = assay: Antimicrobial activity against Staphylococcus aureus ATCC 25923 assessed as reduction in bacterial count below the detectable threshold at 4 to 16 times MIC measured within 2 hrs by time-kill assay; type: functional, organism-based
Staphylococcus aureus [4] = assay: Antimicrobial activity against Staphylococcus aureus ATCC 25923 assessed as reduction in bacterial growth at 4 to 16 times MIC measured over 6 hrs by time-kill assay relative to control; type: functional; parameters: scale not given: the % may be the effect or the level left; outline: as §1
[5] = test system: Staphylococcus saprophyticus; assay: Antimicrobial activity against Staphylococcus saprophyticus ATCC 15305 assessed as reduction in microbial growth measured after 20 hrs by CLSI based broth microdilution method; type: functional
Bacillus subtilis [6] = assay: Antibacterial activity against Bacillus Subtilis assessed as bacterial transcription by measuring subcellular localization of MreB at 1 time MIC incubated for 30 mins by epifluorescence microscopy based analysis; type: functional, organism-based
Outline: (§2)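 B. subtilis reporter strains expressing GFP fusions, grown overnight on selective LB agar at 37 °C, then overnight in LB with selective antibiotic and xylose, 37 °C, 180 rpm. Cells mounted on 1.2% agarose, imaged by epifluorescence with 100×/1.45 oil objective, FITC (525/50) filter.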

Staphylococcus aureus [7] = assay: Antimicrobial activity against Staphylococcus aureus ATCC 25923 assessed as reduction in microbial growth measured after 20 hrs by CLSI based broth microdilution method; type: functional
Outline: (§3)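 Broth microdilution per CLSI in cation-adjusted Mueller-Hinton broth. Two-fold serial dilutions from 256 to 0.25 μg/mL, inoculum about 5 × 10⁵ CFU/mL. Read after 20 h at 37 °C. MIC is the lowest concentration with no visible growth. Run in duplicate.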

Staphylococcus aureus [8] = assay: Antimicrobial activity against Staphylococcus aureus ATCC 25923 assessed as reduction in bacterial count at 1 times MIC measured after 4 to 6 hrs by time-kill assay; type: functional, organism-based; settings: time 4-6 hrs
Bacillus subtilis [9] = assay: Antibacterial activity against Bacillus Subtilis assessed as bacterial transcription by measuring delocalization of GFP-tagged RpsB at 1 time MIC incubated for 30 mins by epifluorescence microscopy based analysis; type: functional, organism-based; outline: as §2
Bacillus subtilis [10] = assay: Antibacterial activity against Bacillus Subtilis assessed as bacterial transcription by measuring delocalization of NusG at 1 time MIC incubated for 30 mins by epifluorescence microscopy based analysis; type: functional, organism-based; outline: as §2
Escherichia coli [11] = assay: Upregulation of cat gene transcription level in Escherichia coli K12 transformed with pSL103 at 1/8 to 1/4 times MIC measured after 30 mins; type: functional
Outline: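 Cells lysed with lysozyme in TE, total RNA extracted and reverse transcribed. cat transcript quantified by SYBR Green qPCR, 40 cycles, normalised to gyrB by ΔCT. Triplicates, unpaired t-test.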

Streptococcus pneumoniae [12] = assay: Antimicrobial activity against Streptococcus pneumoniae NP112 (NR-19213) assessed as reduction in microbial growth measured after 20 hrs by CLSI based broth microdilution method; type: functional
Klebsiella pneumoniae = assay: Antimicrobial activity against Klebsiella pneumoniae ATCC 700603 assessed as reduction in microbial growth measured after 20 hrs by CLSI based broth microdilution method; type: functional; outline: as §3
Streptococcus pneumoniae [13] = assay: Antimicrobial activity against Streptococcus pneumoniae clinical isolate CUHK-X04 assessed as reduction in microbial growth measured after 20 hrs by CLSI based broth microdilution method; type: functional
Staphylococcus aureus [14] = assay: Antimicrobial activity against Staphylococcus aureus ATCC 29213 assessed as reduction in microbial growth measured after 20 hrs by CLSI based broth microdilution method; type: functional; outline: as §3
Streptococcus pyogenes = assay: Antimicrobial activity against Streptococcus pyogenes ATCC 19615 assessed as reduction in microbial growth measured after 20 hrs by CLSI based broth microdilution method; type: functional
Escherichia coli [15] = assay: Antimicrobial activity against Escherichia coli ATCC 25922 assessed as reduction in microbial growth measured after 20 hrs by CLSI based broth microdilution method; type: functional; outline: as §3
Streptococcus pneumoniae [16] = assay: Antimicrobial activity against Streptococcus pneumoniae clinical isolate CUHK-X02 assessed as reduction in microbial growth measured after 20 hrs by CLSI based broth microdilution method; type: functional
Streptococcus pneumoniae [17] = assay: Antimicrobial activity against Streptococcus pneumoniae clinical isolate CUHK-X03 assessed as reduction in microbial growth measured after 20 hrs by CLSI based broth microdilution method; type: functional
Staphylococcus aureus [18] = assay: Antimicrobial activity against Staphylococcus aureus ATCC 25923 measuring eradication of bacteria at 4 to 16 times MIC measured over 6 hrs by time-kill assay; type: functional; outline: as §1
Acinetobacter baumannii = assay: Antimicrobial activity against Acinetobacter baumannii ATCC 19606 assessed as reduction in microbial growth measured after 20 hrs by CLSI based broth microdilution method; type: functional; outline: as §3
Staphylococcus aureus [19] = assay: Antimicrobial activity against community-associated methicillin-resistant Staphylococcus aureus USA300 assessed as reduction in bacterial count at 1 times MIC measured after 4 to 6 hrs by time-kill assay; type: functional, organism-based; settings: time 4-6 hrs; outline: as §1
Bacillus subtilis [20] = assay: Antibacterial activity against Bacillus Subtilis assessed as bacterial transcription by measuring delocalization of GFP-tagged RpoC at 1 time MIC incubated for 30 mins by epifluorescence microscopy based analysis; type: functional, organism-based; outline: as §2
Enterococcus faecalis = assay: Antimicrobial activity against Enterococcus faecalis ATCC 19433 assessed as reduction in microbial growth measured after 20 hrs by CLSI based broth microdilution method; type: functional; outline: as §3
Streptococcus pneumoniae [21] = assay: Antimicrobial activity against Streptococcus pneumoniae TCH8431 (HM-145) assessed as reduction in microbial growth measured after 20 hrs by CLSI based broth microdilution method; type: functional
[22] = test system: Staphylococcus epidermidis; assay: Antimicrobial activity against Staphylococcus epidermidis ATCC 12228 assessed as reduction in microbial growth measured after 20 hrs by CLSI based broth microdilution method; type: functional
Staphylococcus aureus [23] = assay: Antimicrobial activity against community-associated methicillin-resistant Staphylococcus aureus USA300 assessed as reduction in bacterial count below the detectable threshold at 4 to 16 times MIC measured after 4 hrs by time-kill assay; type: functional, organism-based; outline: as §1
Escherichia coli [24] = assay: Antimicrobial activity against Escherichia coli K12 transformed with pSL103 assessed as reduction in bacterial growth measured after 30 mins; type: functional; settings: K12, 0.5 h
Streptococcus agalactiae = assay: Antimicrobial activity against Streptococcus agalactiae ATCC 12386 assessed as reduction in microbial growth measured after 20 hrs by CLSI based broth microdilution method; type: functional
Staphylococcus aureus [25] = assay: Antimicrobial activity against Staphylococcus aureus ATCC 25923 assessed as inhibition of microbial growth at 1 times MIC measured after 2 hrs by time-kill assay; type: functional, organism-based
Streptococcus pneumoniae [26] = assay: Antimicrobial activity against Streptococcus pneumoniae clinical isolate CUHK-X01 assessed as reduction in microbial growth measured after 20 hrs by CLSI based broth microdilution method; type: functional
Pseudomonas aeruginosa = assay: Antimicrobial activity against Pseudomonas aeruginosa ATCC 27853 assessed as reduction in microbial growth measured after 20 hrs by CLSI based broth microdilution method; type: functional; outline: as §3
[27] = Inhibition of Bacillus subtilis LgBiT-fused NusG/C-terminal SmBit fused […] CH protein-protein interaction using […] incubated for 20 mins by luminescence based analysis
Outline: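 Split-nanoluciferase competition assay with His-tagged proteins expressed in E. coli BL21(DE3) and Ni-purified. C-SmBiT-β'CH (250 nM in PBS) was preincubated with compound for 10 min at 37 °C. N-LgBiT-NusG (250 nM in PBS) was then added and incubated 10 min at 37 °C. Nano-Glo substrate was added and luminescence read. IC50 determined. Triplicate with technical repeats.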

Enterobacter cloacae = assay: Antimicrobial activity against Enterobacter cloacae ATCC 13047 assessed as reduction in microbial growth measured after 20 hrs by CLSI based broth microdilution method; type: functional; outline: as §3

With `OC(CNCCNc1ccccc1C(F)(F)F)CSc1ccc(C(F)(F)F)cc1` (centres undefined) the Activity (Staphylococcus aureus [1]) was “Active”, the MIC (Streptococcus pneumoniae [2]) was 1 µg/mL and the Activity (Staphylococcus aureus [3]) was “Active”. For the same compound, the Activity (Staphylococcus aureus [4]) was 100%, the MIC [5] was 2 µg/mL and the Activity (Bacillus subtilis [6]) was “Active”. The MIC (Staphylococcus aureus [7]) was 4 µg/mL, the Activity (Staphylococcus aureus [8]) was “Active” and the Activity (Bacillus subtilis [9]) was “Active”. The Activity (Bacillus subtilis [10]) was “Active”, the Activity (Escherichia coli [11]) was “Active” and the MIC (Streptococcus pneumoniae [12]) was 4 µg/mL. It also gave an MIC (Klebsiella pneumoniae) greater than 256 µg/mL, an MIC (Streptococcus pneumoniae [13]) of 2 µg/mL and an MIC (Staphylococcus aureus [14]) of 4 µg/mL. The MIC (Streptococcus pyogenes) was 8 µg/mL, the MIC (Escherichia coli [15]) was 64 µg/mL and the MIC (Streptococcus pneumoniae [16]) was 4 µg/mL. The MIC (Streptococcus pneumoniae [17]) was 8 µg/mL, the Activity (Staphylococcus aureus [18]) was less than 200 CFU/ml and the MIC (Acinetobacter baumannii) was greater than 256 µg/mL. The Activity (Staphylococcus aureus [19]) was “Active”, the Activity (Bacillus subtilis [20]) was “Active” and the MIC (Enterococcus faecalis) was 8 µg/mL. The MIC (Streptococcus pneumoniae [21]) was 2 µg/mL, the MIC [22] was 8 µg/mL and the Activity (Staphylococcus aureus [23]) was “Active”. The MIC (Escherichia coli [24]) was 16 µg/mL (≈ 36.5 µM), the MIC (Streptococcus agalactiae) was 16 µg/mL and the Activity (Staphylococcus aureus [25]) was “Active”. It also gave an MIC (Streptococcus pneumoniae [26]) of 1 µg/mL, an MIC (Pseudomonas aeruginosa) greater than 256 µg/mL and an IC50 [27] of 142 µM. The MIC (Enterobacter cloacae) was 32 µg/mL.
